Results reported in ChEMBL document CHEMBL5360630, “Macrocyclic Peptidomimetic Plasmepsin X Inhibitors with Potent In Vitro and In Vivo Antimalarial Activity” (J Med Chem, 2023).
Active and inactive are the calls of the source. The calls are words filed in the database; no cut-off is given here.

Experiments:
[1] = Toxicity in NMRI mouse assessed as adverse effect at 50 mg/kg, po measured upto 24 hrs by UP-LCMS analysis; format: organism-based; settings: in vivo
Outline: (§1)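 Female NMRI mice (10–12 weeks, 29–32 g), acclimatized 1 week, given a single peroral bolus of 50 mg/kg (10 mL/kg). Toxicity signs scored on a 0–6 scale at 0–2, 5, 10, 15, 30, 60, 120, 240 min and 24 h after dosing.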

Plasmodium falciparum [2] = assay: Antiplasmodial activity against Plasmodium falciparum infected in NSG mouse model assessed as accumulation of circulating mature schizonts at 40 mg/kg, po measured after 3 days by giemsa staining based flow cytometry analysis; format: functional, organism-based; settings: time 3.0 day
Outline: (§2)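 Female NSG mice (22–28 g) engrafted with human erythrocytes by daily i.p./i.v. injection; once >40% circulating human RBCs, infected i.v. with P. falciparum Pf3D7 0087/N9. Oral gavage (10 mL/kg) from ~1.3% parasitemia (Day 1); 40 mg/kg QD, BID or TID for 4 days. Parasitemia in tail blood by flow cytometry (TER-119-PE, SYTO-16) and Giemsa smears; stage distribution examined on day 3.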

Plasmodium falciparum [3] = assay: Antiplasmodial activity against Plasmodium falciparum infected in PfalcHy mouse assessed as reduction in blood parasitemia level administered orally; format: functional, organism-based; settings: dose 40.0 mg/kg, route po; outline: as §2
[4] = Toxicity in NMRI mouse assessed as drug tolerance at 50 mg/kg, po measured upto 24 hrs by UP-LCMS analysis; format: organism-based; settings: in vivo; outline: as §1

With `CCCN1CCCCCc2cccc(c2)C[C@@H]([C@H](O)CNC(C)(C)c2cccc(OC)c2)NC(=O)c2cccc(c2)C1=O` the Activity [1] was “Non-Toxic”, the Activity (Plasmodium falciparum [2]) was “Active” and the Activity (Plasmodium falciparum [3]) was “Dose-Dependent Effect”. The Activity [4] was “Non-Toxic”.
